Published values from different studies.
Target: Myosin-IIIa (MYO3A, Homo sapiens, UniProt Q8NEV4)

CN(C)c1nccc(-c2cnc3ncccn23)n1 — remaining binding (binding; 1 µM): 90%
COc1cnc(Nc2cccc(S(N)(=O)=O)c2)nc1N1CCN(c2ccccc2)CC1 — remaining binding (binding, competition with immobilised ligand; 1 µM): 100%
c1cnn2ncc(-c3ccnc(N4CCC45COC5)n3)c2c1 — remaining binding (binding; 1 µM): 55%
O=C(c1ccc(Nc2ncc(Cl)c(-c3cc4ccccc4s3)n2)cc1)N1CCC(N2CCCC2)CC1 — remaining binding (binding, competition with immobilised ligand; 1 µM): 91%
C[C@@H]1CN(c2cc(-c3nn(C)c4ccc(OC5(C)CC5)cc34)ncn2)C[C@H](C)O1 — remaining binding (cell-free assay, competition with immobilised ligand; 1 µM): 100%
O=C(c1ccc(Nc2ncc(Cl)c(-c3ccc(Cl)s3)n2)cc1)N1CCC(N2CCCC2)CC1 — remaining binding (binding, competition with immobilised ligand; 1 µM): 81%
FC(F)(F)c1ccc2c(c1)nc(-c1cccnc1)n2C1CC1 — remaining binding (cell-free assay, competition with immobilised ligand; 1 µM): 100%
O=C(Nc1c[nH]nc1C(=O)NC1CCNCC1)c1cc(F)cc(F)c1 — remaining binding (binding, competition with immobilised ligand; 1 µM): 94%
COc1ccnn2ncc(-c3ccnc(N(C)C)n3)c12 — remaining binding (binding; 1 µM): 96%
CCC(=O)N[C@H]1CC[C@@H](C(=O)N(C)c2ccc(-c3nc4ccccc4o3)cc2)C1 — remaining binding (cell-free assay, competition with immobilised ligand; 1 µM): 100%
CN(CCCC(F)(F)F)c1nccc(-c2cnn3ncccc23)n1 — remaining binding (binding; 1 µM): 78%
COc1cnc(Nc2cccc(S(N)(=O)=O)c2)nc1N1CCN(c2ccccc2)C(=O)C1 — remaining binding (binding, competition with immobilised ligand; 1 µM): 100%
Cc1c(NC(=O)c2cc(C(N)=O)nc3cc(F)ccc23)c(C(F)(F)F)nn1Cc1ccc(C#N)cc1 — remaining binding (binding, competition with immobilised ligand; 1 µM): 91%
CN(C)c1nccc(-c2cnn3ncccc23)n1 — remaining binding (binding; 1 µM): 100%
COc1ncc2cc3ccccc3nc2c1C#N — remaining binding (binding, competition with immobilised ligand; 5 µM): 100%
O=C(NS(=O)(=O)c1ccc(NCC2CCOCC2)c([N+](=O)[O-])c1)c1ccc(N2CCN(Cc3ccc(C(F)(F)F)cc3-c3ccc(Cl)cc3)CC2)cc1Oc1cnc2[nH]ccc2c1 — remaining binding (cell-free assay, competition with immobilised ligand; 1 µM): 85%
Cc1cnc(Nc2ccc(C(=O)N3CCC(N4CCCC4)CC3)cc2)nc1-c1cc2ccccc2s1 — remaining binding (binding, competition with immobilised ligand; 1 µM): 85%
CCC(=N\O)/C(C)=C/c1ccc(F)cc1 — remaining binding (cell-free assay, competition with immobilised ligand; 1 µM): 100%
C=CC(=O)N1CCC(C(=O)NCC(=O)N2CCN(c3nc(-c4cnc(N)nc4C(F)F)nc(N4CCOCC4)n3)CC2)CC1 — remaining binding (binding, competition with immobilised ligand; 1 µM): 100%
CCN1CCN(Cc2ccc(C(=O)Nc3ccc(C)c(Oc4ccc5c(c4)CC(=O)N5)c3)cc2C(F)(F)F)CC1 — remaining binding (binding, competition with immobilised ligand; 1 µM): 100%
CN(c1nccc(-c2cnn3ncccc23)n1)C1CC1 — remaining binding (binding; 1 µM): 77%
